SMILES strings stand for the structures. Active and inactive are the calls of the source. No cut-off for these calls is given here.

Test [1] concerns Canis familiaris. The test is described as follows: Antihypertensive activity against angiotensin II-induced pressor response in conscious normotensive Beagle dog assessed as rate of change of mean arterial blood pressure at 2.13 mg/kg, po after 1 hr. The format is functional, Canis lupus familiaris, Artery. The method in brief: (§1)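 Conscious normotensive Beagle dogs, 6–7 per group. Baseline BP and heart rate recorded once stable, then test compound given orally at 2.13 mg/kg. BP and heart rate read 1 h after dosing, then AngII 0.45 µg/kg iv, with waveforms recorded 1 min after injection. Values given as rate of change relative to pre-model baseline (100%), with SEM.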

Test [2] relates to Canis familiaris. The test is described as follows: Antihypertensive activity against angiotensin II-induced pressor response in conscious normotensive Beagle dog assessed as decrease in basal heart rate at 2.13 mg/kg, po after 1 hr. As to conditions: Canis lupus familiaris. The test is classed as functional, organism-based. On the set-up: dose 2.13 mg/kg. The method in brief: as §1

Test [3] deals with Canis familiaris. The test is described as follows: Antihypertensive activity against angiotensin II-induced pressor response in conscious normotensive Beagle dog assessed as rate of change of mean systolic blood pressure at 2.13 mg/kg, po after 1 hr. The test is classed as functional, Canis lupus familiaris, Artery. The method, boiled down:
as §1

For test [4], the system named is Canis familiaris. The test can be described thus: Antihypertensive activity against angiotensin II-induced pressor response in conscious normotensive Beagle dog assessed as rate of change of mean diastolic blood pressure at 2.13 mg/kg, po after 1 hr. The format is functional, Canis lupus familiaris, Artery. The method in brief: as §1

Take `CCCc1nc2c(C)cc(-c3nc4ccccc4n3C)cc2n1Cc1ccc(-c2ccccc2C2=NCCN2)cc1`: the Activity was determined as 97.43% with Canis familiaris [1], 96.75% with Canis familiaris [3] and 95.28% in the test with Canis familiaris [4]. Also, the outcome in the test on Canis familiaris [2] was Active.

As for `CCCc1nc2c(C)cc(-c3nc4ccccc4n3C)cc2n1Cc1ccc(-c2ccccc2C(=O)O)cc1`, the Activity in the test with Canis familiaris [1] was found to be 96.13%; with Canis familiaris [3], 95.78%; in the test with Canis familiaris [4] it was 96.15%.

Regarding `CCCc1nc2c(C)cc(-c3nc4ccccc4n3C)cc2n1Cc1ccc(-c2ccccc2-c2ncc(Cl)[nH]2)cc1`, the Activity is given as 95.43% in the test with Canis familiaris [1], 95.75% with Canis familiaris [3] and 95.28% in the test on Canis familiaris [4]. The result with Canis familiaris [2] was Active.

As to `CCCc1nc2c(C)cc(-c3nc4ccccc4n3C)cc2n1Cc1ccc(-c2ccccc2-c2ncc[nH]2)cc1`, the Activity is 98.11% in the test on Canis familiaris [1], 98.67% in the test on Canis familiaris [3] and 97.96% in the test on Canis familiaris [4]. Besides, the outcome in the test on Canis familiaris [2] was Active.

As to `CCCc1nc2c(C)cc(-c3nc4ccccc4n3C)cc2n1Cc1ccc(-c2ccccc2-c2ncn[nH]2)cc1`, the Activity in the test on Canis familiaris [1] is given as 103.37%; in the test with Canis familiaris [3], 103.8%; in the test on Canis familiaris [4] it was 103.14%. Also, the outcome with Canis familiaris [2] was inactive.

These data come from ChEMBL document CHEMBL1152172, “Synthesis and biological activities of novel nonpeptide angiotensin II receptor antagonists based on benzimidazole derivatives bearing a heterocyclic ring” (Bioorg Med Chem, 2008).
